Measured values published in publication PMC8966662 (RSC Advances, 2022).
Where two headings read alike, the source gives them in different places.

Experiments:
[1] = in vitro bioavailability, dialysis tubing procedure; assay type: in vitro ADME; details: sum of pepsin (stage 1) and pancreatin (stage 2) bioavailability
Outline: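 Test compound at 1.0 × 10³ μM in DMSO, with porcine pepsin and 2.0 w/v% sodium cholate, sealed in a dialysis bag in 8.5 × 10⁻¹ N HCl, shaking at 37 ± 0.5 °C for 2 h. Porcine pancreatin in NaHCO3, amylase and esterase then added; bag in pH 7.0 phosphate buffer, 37 °C, 4 h. Outer liquid sampled after each stage and quantified by UV-Vis against pH 1.0/7.0 calibration curves as % unchanged compound recovered; triplicate.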

[2] = tested on: strain TA 98; details: cited from earlier work
[3] = 2,2-diphenyl-1-picrylhydrazyl; assay type: biochemical; details: result in words
Outline: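 DPPH· freshly prepared at 50 μM in methanol; test compound stocks in DMSO. Sample mixed with DPPH· solution, kept 30 min in the dark, absorbance read at 517 nm by UV-Vis. %RSA calculated against DMSO vehicle control across a series of sample concentrations. IC50 taken from %RSA plots.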

[4] = ref 13 (Grande et al.); cited from earlier work

| Compound | total in vitro bioavailability [1] [%] | also measured |
| --- | --- | --- |
| NC(=O)COc1ccc(-c2cc(=O)c3c(OCC(N)=O)cc(OCC(N)=O)cc3o2)cc1 [Compound 2S3, 2,2′-((2-(4-(2-amino-2-oxoethoxy)phenyl)-4-oxo-4H-chromene-5,7-diyl)bis(oxy))diacetamide] | 22.20 ± 0.82 | toxicity in mutagenicity study [2]: nontoxic; mutagenic activity ([2]; strain TA 98): did not show any mutagenic activity; DPPH free radical scavenging activity (%RSA) [3]: very low |
| NC(=O)COc1cc(OCC(N)=O)c2c(=O)cc(-c3ccc(OCC(N)=O)c(OCC(N)=O)c3)oc2c1 [Compound 5S3, 2,2′-((4-(5,7-bis(2-amino-2-oxoethoxy)-4-oxo-4H-chromen-2-yl)-1,2-phenylene)bis(oxy))diacetamide] | 34.87 ± 0.87 | – |
| O=c1c(O)c(-c2ccc(O)c(O)c2)oc2cc(O)cc(O)c12 [Compound 1S0, quercetin] | – | total in vitro bioavailability [4]: 10.7 ± 1.3% |
| O=c1cc(-c2ccc(O)c(O)c2)oc2cc(O)cc(O)c12 [Compound 5S0, luteolin, reference compound] | 19.29 | – |
| O=c1c(O)c(-c2ccc(O)cc2)oc2cc(O)cc(O)c12 [Compound 4S0, kaempferol, reference compound] | 15.40 | – |
| O=c1c(O)c(-c2ccc(O)c(O)c2)oc2cc(O)ccc12 [Compound 3S0, Fisetin, reference compound] | 16.19 | – |
| O=c1cc(-c2ccc(O)cc2)oc2cc(O)cc(O)c12 [Compound 2S0, apigenin, reference compound] | 16.59 | DPPH free radical scavenging activity (%RSA) [3]: very low |
| NC(=O)COc1ccc2c(=O)c(OCC(N)=O)c(-c3ccc(OCC(N)=O)c(OCC(N)=O)c3)oc2c1 [Compound 3S3, 2,2′-((4-(3,7-bis(2-amino-2-oxoethoxy)-4-oxo-4H-chromen-2-yl)-1,2-phenylene)bis(oxy))diacetamide] | 34.81 ± 0.85 | – |
| NC(=O)COc1cc(OCC(N)=O)c2c(=O)c(OCC(N)=O)c(-c3ccc(OCC(N)=O)c(OCC(N)=O)c3)oc2c1 [Compound 1S3, 2,2′,2′′-((2-(3,4-bis(2-amino-2-oxoethoxy)phenyl)-4-oxo-4H-chromene-3,5,7-triyl)tris(oxy))triacetamide] | 20.70 ± 0.29 | toxicity in mutagenicity study [2]: nontoxic |
| NC(=O)COc1ccc(-c2oc3cc(OCC(N)=O)cc(OCC(N)=O)c3c(=O)c2OCC(N)=O)cc1 [Compound 4S3, 2,2′,2′′-((2-(4-(2-amino-2-oxoethoxy)phenyl)-4-oxo-4H-chromene-3,5,7-triyl)tris(oxy))triacetamide] | 21.34 ± 0.50 | – |
